Activity calls are given as the source filed them. The rule behind the calls is not given here.
Columns and labels:
Bos taurus [1] = organism: Bos taurus; assay: Binding affinity to bovine chymotrypsin assessed as protein labeling at 2 uM measured after 15 mins by fluorescent scanning method
Procedure, shortened: (§1)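 100 ng purified protease per lane; cathepsin G in 50 mM HEPES pH 7.4 with 100 mM NaCl, others in 50 mM phosphate pH 7.4. Optional 30 min pre-block (chymotrypsin 100 µM Ala-Ala-Phe-phosphonate, cathepsin G 1 mM PMSF, urokinase 100 µM DFP, elastase/trypsin 1 mM dichloroisocoumarin). Probe 2 µM, 15 min at room temperature. Then 30 min room-temperature click (25 µM TAMRA-PEG-N3, 50 µM THPTA, 1 mM CuSO4, 500 µM ascorbate), SDS-PAGE, scan ex 532/em 580 nm.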

Sus scrofa [2] = organism: Sus scrofa; assay: Binding affinity to porcine pancreatic elastase assessed as protein labeling at 2 uM after 15 mins by fluorescent scanning method; procedure, shortened: as §1
[3] = biological target: Urokinase-type plasminogen activator (Homo sapiens) (UniProt P00749); assay: Binding affinity to urokinase-type plasminogen activator assessed as protein labeling at 2 uM after 15 mins by fluorescent scanning method; procedure, shortened: as §1
Trypsin (Homo sapiens) = Trypsin (Homo sapiens) (UniProt P07477+P07478+P35030); assay: Binding affinity to trypsin assessed as protein labeling at 2 uM after 15 mins by fluorescent scanning method; format: protein assay; procedure, shortened: as §1
Bos taurus [4] = organism: Bos taurus; assay: Binding affinity to bovine chymotrypsin assessed as protein labeling at 2 uM measured after 15 mins pretreated with 100 uM Ala-Ala-Phe-diphenyl phosphonate for 30 mins before compound addition by fluorescent scanning method; procedure, shortened: as §1
Sus scrofa [5] = organism: Sus scrofa; assay: Binding affinity to porcine pancreatic elastase assessed as protein labeling at 2 uM after 15 mins pretreated with 1 mM 3,4-dichloroisocoumarin for 30 mins before compound addition by fluorescent scanning method; procedure, shortened: as §1
[6] = biological target: Urokinase-type plasminogen activator (Homo sapiens) (UniProt P00749); assay: Binding affinity to urokinase-type plasminogen activator assessed as protein labeling at 2 uM after 15 mins pretreated with 100 uM DFP for 30 mins before compound addition by fluorescent scanning method; procedure, shortened: as §1
[7] = biological target: T1, Cathepsin G (Homo sapiens) (UniProt P08311); assay: Binding affinity to human cathepsin G assessed as protein labeling at 2 uM after 15 mins by fluorescent scanning method; procedure, shortened: as §1
T1 sequence (whole entry): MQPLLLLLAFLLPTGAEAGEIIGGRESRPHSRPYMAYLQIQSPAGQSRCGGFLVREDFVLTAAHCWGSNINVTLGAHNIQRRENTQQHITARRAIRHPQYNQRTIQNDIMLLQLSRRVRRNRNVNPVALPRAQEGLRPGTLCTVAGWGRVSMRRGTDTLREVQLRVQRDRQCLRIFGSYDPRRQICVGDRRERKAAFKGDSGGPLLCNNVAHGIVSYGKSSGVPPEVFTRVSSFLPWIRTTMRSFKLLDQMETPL

Rattus norvegicus [8] = organism: Rattus norvegicus; assay: Binding affinity to 26 kDa Chymotrypsin in rat liver proteome assessed as protein labeling at 1 uM after 30 mins by fluorescent scanning method
Procedure, shortened: (§2)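 Rat liver homogenate (70 µm strainer, 0.5% NP-40 substitute in PBS, 1 h on ice, 15,000 rpm spin), diluted to 1 mg/mL protein in 50 mM phosphate, pH 7.4; pretreated 30 min on ice with DMSO, TPCK (100 µM) or PMSF (1 mM), then IC probe. Cu(I) click with TAMRA-PEG-N3/THPTA/CuSO4/ascorbate, SDS-PAGE, fluorescence scan (ex 532/em 580 nm).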

Rattus norvegicus [9] = organism: Rattus norvegicus; assay: Binding affinity to 26 kDa Chymotrypsin in rat liver proteome assessed as protein labeling at 1 uM after 30 mins pre-treated with 100 uM TPCK for 30 mins before compound addition by fluorescent scanning method; procedure, shortened: as §2
[10] = biological target: Urokinase-type plasminogen activator (Homo sapiens) (UniProt P00749); assay: (§3) Binding affinity to urokinase-type plasminogen activator assessed as protein labeling at 2 uM after 15 mins in presence of mouse EL4 lymphoma cell lysate for protease spiking by fluorescent scanning method relative to total protein content; format: cell-free
Procedure, shortened: (§4)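 Protease spiked into EL4 mouse lymphoma lysate (RIPA, 30 min on ice, cleared by centrifugation; 1 mg/mL protein in 50 mM phosphate pH 7.4), optionally pre-blocked (urokinase 100 µM DFP). Labeled with 2 µM probe 15 min on ice. Click on ice 30 min with TAMRA-PEG-N3, THPTA, CuSO4, ascorbate; 12% or 15% SDS-PAGE, fluorescence scan ex 532/em 580 nm.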

[11] = biological target: Urokinase-type plasminogen activator (Homo sapiens) (UniProt P00749); assay: as §3, with “mins pretreated with 100 uM DFP for 30 mins before compound addition” for “mins”; format: cell-free; procedure, shortened: as §4
Rattus norvegicus [12] = organism: Rattus norvegicus; assay: Binding affinity to 25 kDa Chymotrypsin in rat liver proteome assessed as protein labeling at 1 uM after 30 mins by fluorescent scanning method; procedure, shortened: as §2
Rattus norvegicus [13] = organism: Rattus norvegicus; assay: Binding affinity to 25 kDa Chymotrypsin in rat liver proteome assessed as protein labeling at 1 uM after 30 mins pre-treated with 100 uM TPCK for 30 mins before compound addition by fluorescent scanning method; procedure, shortened: as §2
lymphoma = assay: Binding affinity to porcine pancreatic elastase assessed as protein labeling at 2 uM after 15 mins in presence of mouse EL4 lymphoma cell lysate for protease spiking by fluorescent scanning method relative to total protein content; format: cell-free; settings: Sus scrofa; procedure, shortened: as §4
Rattus norvegicus [14] = organism: Rattus norvegicus; assay: Binding affinity to 50 kDa Serine protease band in rat liver proteome assessed as protein labeling at 1 uM after 30 mins by fluorescent scanning method; settings: 0.5 uM, in the assay text read “at 0.5 uM” for “at 1 uM”; procedure, shortened: as §2
Rattus norvegicus [15] = organism: Rattus norvegicus; assay: Binding affinity to 50 kDa Serine protease band in rat liver proteome assessed as protein labeling at 1 uM after 30 mins pre-treated with 100 uM TPCK for 30 mins before compound addition by fluorescent scanning method; settings: 0.5 uM, in the assay text read “at 0.5 uM” for “at 1 uM”; procedure, shortened: as §2
Rattus norvegicus [16] = organism: Rattus norvegicus; assay: Binding affinity to 50 kDa Serine protease band in rat liver proteome assessed as protein labeling at 1 uM after 30 mins pre-treated with serin eprotease inhibitor PMSF for 30 mins before compound addition by fluorescent scanning method; settings: 0.5 uM, in the assay text read “at 0.5 uM” for “at 1 uM”; procedure, shortened: as §2
[17] = biological target: T1, Cathepsin G (Homo sapiens); assay: Binding affinity to human cathepsin G assessed as protein labeling at 2 uM after 15 mins in presence of mouse EL4 lymphoma cell lysate for protease spiking by fluorescent scanning method relative to total protein content; format: cell-free; procedure, shortened: as §4

| Compound | Activity (Bos taurus [1]) | Activity (Sus scrofa [2]) | Activity [3] | Activity (Trypsin (Homo sapiens)) | Activity (Bos taurus [4]) | Activity (Sus scrofa [5]) | Activity [6] | Activity [7] | other results |
| --- | --- | --- | --- | --- | --- | --- | --- | --- | --- |
| C#CCCOc1oc(=O)c2ccccc2c1Cl | Active | Active | Active | Active | inactive |  | inactive | Active | Activity (Rattus norvegicus [8]): Active; Activity (Rattus norvegicus [9]): inactive |
| C#CCCC(=O)Nc1ccc2c(Cl)c(OCCBr)oc(=O)c2c1 | Active | Active |  |  | inactive | inactive |  | Active |  |
| C#CCCC(=O)Nc1ccc2c(Cl)c(OCCc3ccccc3)oc(=O)c2c1 | Active |  |  |  | inactive |  |  |  |  |
| C#CCCC(=O)Nc1ccc2c(Cl)c(OC)oc(=O)c2c1 | Active | Active |  |  | inactive | inactive |  | Active | Activity (lymphoma): 0.007% |
| C#CCCC(=O)Nc1ccc2c(Cl)c(OCCSC(=N)N)oc(=O)c2c1 | Active |  | Active | Active | inactive |  |  |  |  |

Continued, in another order:

| Activity (Bos taurus [1]) | Activity (Sus scrofa [2]) | Activity [3] | Activity (Trypsin (Homo sapiens)) | Activity (Bos taurus [4]) | Activity (Sus scrofa [5]) | Activity [6] | Activity [7] | Compound | other results |
| --- | --- | --- | --- | --- | --- | --- | --- | --- | --- |
| Active | Active | Active | Active | inactive | Active | inactive |  | C#CCCOc1oc(=O)c2cc([N+](=O)[O-])ccc2c1Cl |  |
| Active | Active | Active | Active | inactive | inactive |  |  | C#CCCOc1oc(=O)c2cc(NC(=O)CNC(=N)N)ccc2c1Cl | Activity [10]: 0.03%; Activity [11]: Active |
| Active |  |  |  | inactive |  |  | Active | C#CCCOc1oc(=O)c2cc(NC(=O)c3ccccc3)ccc2c1Cl | Activity (Rattus norvegicus [12]): Active; Activity (Rattus norvegicus [13]): inactive |
| Active | Active | Active | Active | inactive | Active | inactive | Active | C#CCCOc1oc(=O)c2cc(N)ccc2c1Cl | Activity (Rattus norvegicus [14]): Active; Activity (Rattus norvegicus [15]): Active; Activity (Rattus norvegicus [16]): inactive; Activity [17]: 0.03% |
| Active |  | Active | Active | inactive |  |  |  | C#CCCOc1oc(=O)c2cc(NC(=O)CN)ccc2c1Cl |  |
